The results in this text go back to ChEMBL document CHEMBL1133118 (J Med Chem, 2000).

For test [1], the target named is T1, Adenosine receptor A1 (Homo sapiens, UniProt P30542).
T1 sequence (P30542 whole entry): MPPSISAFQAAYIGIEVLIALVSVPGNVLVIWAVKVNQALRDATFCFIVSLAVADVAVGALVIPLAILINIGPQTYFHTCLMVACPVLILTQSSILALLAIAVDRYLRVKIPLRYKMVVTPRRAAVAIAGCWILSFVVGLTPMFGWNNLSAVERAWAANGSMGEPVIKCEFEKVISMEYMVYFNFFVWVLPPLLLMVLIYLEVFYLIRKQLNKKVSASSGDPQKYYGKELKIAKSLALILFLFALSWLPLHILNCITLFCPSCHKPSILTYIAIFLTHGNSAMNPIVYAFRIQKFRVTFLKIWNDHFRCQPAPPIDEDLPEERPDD
Description: Displacement of [3H]DPCPX from human adenosine A1 receptor expressed in CHO cells; range 885-1163. The test is classed as cell-based.

Test [2] has as its target T2, Adenosine receptor A2a (Homo sapiens, UniProt P29274). Description: Displacement of [3H]-SCH- 58261 from human adenosine A2A receptor expressed in CHO cells; range 632-1003. It counts as cell-based. The procedure, abridged: (§1)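 Membranes from CHO cells stably expressing human A2A receptor, grown in DMEM/F12 without nucleosides, resuspended in 50 mM Tris HCl, 10 mM MgCl2, pH 7.4; 50 μg protein/assay. Competition with [3H]SCH 58261 at 6–8 or more compound concentrations, 60 min at 25 °C; nonspecific binding with 50 μM NECA. Filtration on GF/B filters, scintillation counting; n=3-6.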
A general note: Displacement assays read how much labelled ligand stays bound in the presence of the test substance.

In test [3] the target is T3, Adenosine receptor A3 (Homo sapiens, UniProt P0DMS8).
T3 sequence (P0DMS8 whole entry): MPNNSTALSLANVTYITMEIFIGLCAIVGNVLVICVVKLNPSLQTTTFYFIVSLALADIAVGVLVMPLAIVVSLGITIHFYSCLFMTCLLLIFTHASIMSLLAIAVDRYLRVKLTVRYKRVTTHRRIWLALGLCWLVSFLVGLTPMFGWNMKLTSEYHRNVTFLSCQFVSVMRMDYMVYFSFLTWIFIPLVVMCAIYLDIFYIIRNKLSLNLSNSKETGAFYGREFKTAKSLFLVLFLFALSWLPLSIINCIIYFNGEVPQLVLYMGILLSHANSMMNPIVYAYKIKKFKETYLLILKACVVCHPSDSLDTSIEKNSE
Briefly: Displacement of [3H]MRE3008-F20 from human adenosine A3 receptor expressed in CHO cells; range 2.13-3.62. It counts as cell-based.

The target in test [4] is Adenosine receptors; A1 & A3 (Homo sapiens) (UniProt P30542+P0DMS8). Briefly: Ratio of binding affinity of human A1 receptor to that of human A3 receptor. The test is classed as protein assay. The procedure, abridged: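 Ki ratio from displacement in CHO membranes, 6–8 concentrations, n=3-6, filtration counting. A1: 1 nM [3H]DPCPX, 50 μg protein, 120 min at 25 °C, nonspecific with 10 μM CHA. A3: 1 nM [3H]MRE3008-F20, 50 μg protein, Tris/10 mM MgCl2 pH 7.4, 120 min at 4 °C, nonspecific with 1 μM MRE3008-F20.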

The target in test [5] is Adenosine receptors; A2b & A3 (Homo sapiens) (UniProt P29275+P0DMS8). Description: Ratio of binding affinity of human A2B receptor to that of human A3 receptor. The test is classed as protein assay. A digest of the protocol: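 Ki ratio, n=3-6, 6–8 concentrations. A2B in HEK-293 membranes (20 μg): 40 nM [3H]DPCPX, 50 mM Tris HCl, 10 mM MgCl2, 1 mM EDTA, 0.1 mM benzamidine pH 7.4, 2 IU/mL adenosine deaminase, 60 min at 25 °C, nonspecific with 100 μM NECA. A3 in CHO membranes (50 μg): 1 nM [3H]MRE3008-F20, 120 min at 4 °C.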

The target in test [6] is T4, Adenosine receptor A3 (Homo sapiens) (UniProt P0DMS8).
T4 sequence (whole entry): T3 sequence (P0DMS8 whole entry)
The following applies: CHO, 1 uM.

In test [7] the target is T5, Adenosine receptor A2b (Homo sapiens, UniProt P29275).
T5 sequence (P29275 whole entry): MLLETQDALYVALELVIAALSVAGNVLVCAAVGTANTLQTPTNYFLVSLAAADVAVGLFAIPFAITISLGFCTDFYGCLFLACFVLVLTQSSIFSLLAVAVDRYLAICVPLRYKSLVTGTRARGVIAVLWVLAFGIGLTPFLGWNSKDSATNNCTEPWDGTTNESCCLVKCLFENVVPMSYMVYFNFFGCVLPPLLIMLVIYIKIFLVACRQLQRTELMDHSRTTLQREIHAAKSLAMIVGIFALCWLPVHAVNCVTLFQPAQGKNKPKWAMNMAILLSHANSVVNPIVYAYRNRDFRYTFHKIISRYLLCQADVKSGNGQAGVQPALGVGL
Briefly: Displacement of [3H]DPCPX from Adenosine A2b receptor expressed in HEK-293 cells; range 432-469.

In test [8] the target is T2, Adenosine receptor A2a. Description: Displacement of [3H]-SCH- 58261 from human adenosine A2A receptor expressed in CHO cells; range 17-24. The test is classed as cell-based. A digest of the protocol:
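CHO membranes expressing human A2A receptor (50 μg protein) in 50 mM Tris HCl, 10 mM MgCl2, pH 7.4, competed against [3H]SCH 58261. At least 6–8 test concentrations were used, with 60 min incubation at 25 °C. Nonspecific binding defined by 50 μM NECA; n=3-6.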

Test [9] addresses T1, Adenosine receptor A1. Description: Displacement of [3H]DPCPX from human adenosine A1 receptor expressed in CHO cells; range 123-160. The test is classed as cell-based.
For test [10], the target named is T4, Adenosine receptor A3 (Homo sapiens). Description: Percentage of blockade by 1 uM of the inhibition by 100 nM IB-MECA-inhibited cAMP accumulation in CHO cells expressing human adenosine A3 receptor. It counts as functional, cell-based. A digest of the protocol: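 CHO cells stably expressing human A3 receptor; membranes in 50 mM Tris HCl, 10 mM MgCl2, 1 mM EDTA pH 7.4 with 5 μM GTP, 0.5 mM […] and 2.0 IU/mL adenosine deaminase. Preincubated 10 min at 37 °C, then IB-MECA (100 nM) and/or antagonist with 1 mM ATP and 10 μM forskolin for 10 min. Boiled 2 min. cAMP read by [3H]cAMP competition with adrenal binding protein.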

The target in test [11] is T3, Adenosine receptor A3. Briefly: biochemical.
Test [12] has as its target T5, Adenosine receptor A2b. Description: Displacement of [3H]DPCPX from Adenosine A2b receptor expressed in HEK-293 cells; range 44-58.
Test [13] addresses T3, Adenosine receptor A3. Briefly: Displacement of [3H]MRE3008-F20 from human adenosine A3 receptor expressed in CHO cells; range 1061-1245. The test is classed as cell-based.
Test [14] addresses T2, Adenosine receptor A2a. Description: Displacement of [3H]-SCH- 58261 from human adenosine A2A receptor expressed in CHO cells; range 36-55. It counts as cell-based. A digest of the protocol: as §1
The target of test [15] is T5, Adenosine receptor A2b. Briefly: Displacement of [3H]DPCPX from Adenosine A2b receptor expressed in CHO cells; range 343-468. The test is classed as cell-based. To be noted: in the assay text read “HEK-293 cells” for “CHO cells”. A digest of the protocol:
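Human recombinant A2B receptor was expressed in HEK-293 cell membranes (20 μg protein). Incubated with 40 nM [3H]DPCPX in 50 mM Tris HCl, 10 mM MgCl2, 1 mM EDTA, 0.1 mM benzamidine, pH 7.4, with 2 IU/mL adenosine deaminase, at least 6–8 test concentrations, 60 min, 25 °C. Nonspecific binding was taken with 100 μM NECA; n=3-6.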

The target in test [16] is T1, Adenosine receptor A1. Description: Displacement of [3H]DPCPX from human adenosine A1 receptor expressed in CHO cells; range 134-229. The test is classed as cell-based.
In test [17] the target is T5, Adenosine receptor A2b. Briefly: Displacement of [3H]DPCPX from Adenosine A2b receptor expressed in […]; range 183-278. It counts as cell-based.
The target of test [18] is T3, Adenosine receptor A3. Description: Displacement of [3H]MRE3008-F20 from human adenosine A3 receptor expressed in CHO cells; range 51-70. The test is classed as cell-based.
The target in test [19] is T2, Adenosine receptor A2a. Description: Displacement of [3H]-SCH- 58261 from human adenosine A2A receptor expressed in CHO cells; range 70-130. The test is classed as cell-based. A digest of the protocol:
as §1

Test [20] concerns the target T3, Adenosine receptor A3. Briefly: Displacement of [3H]MRE3008-F20 from human adenosine A3 receptor expressed in CHO cells; range 0.52-0.68. The test is classed as cell-based.
Test [21] addresses T5, Adenosine receptor A2b. Description: Displacement of [3H]DPCPX from Adenosine A2b receptor expressed in […]; range 56-89. The test is classed as cell-based.
Test [22] deals with T1, Adenosine receptor A1. Description: Displacement of [3H]-DPCPX from human adenosine A1 receptor expressed in CHO cells; range 213-281. It counts as cell-based.
For test [23], the target named is T3, Adenosine receptor A3. Briefly: Inhibition of cAMP accumulation in CHO cells expressing human adenosine A3 receptor; range 3.0-6.9. The test is classed as functional, cell-based. For orientation: cAMP levels reflect the balance of adenylyl cyclase and phosphodiesterase activity.
In test [24] the target is T4, Adenosine receptor A3 (Homo sapiens). To be noted: CHO, 1 uM. The source holds these as a separate data set.

In general, Ki refers to a measure of affinity in units of concentration, obtained from inhibition or displacement. Low values mean higher affinity, high ones lower affinity. A word on the inhibition: it is the relative decrease from the control value, in per cent. Low readings indicate a weak effect, high ones a strong effect. As a reminder, the IC50 is the midpoint of a concentration-inhibition curve. A lower IC50 goes with higher potency.

T2 sequence (P29274 whole entry): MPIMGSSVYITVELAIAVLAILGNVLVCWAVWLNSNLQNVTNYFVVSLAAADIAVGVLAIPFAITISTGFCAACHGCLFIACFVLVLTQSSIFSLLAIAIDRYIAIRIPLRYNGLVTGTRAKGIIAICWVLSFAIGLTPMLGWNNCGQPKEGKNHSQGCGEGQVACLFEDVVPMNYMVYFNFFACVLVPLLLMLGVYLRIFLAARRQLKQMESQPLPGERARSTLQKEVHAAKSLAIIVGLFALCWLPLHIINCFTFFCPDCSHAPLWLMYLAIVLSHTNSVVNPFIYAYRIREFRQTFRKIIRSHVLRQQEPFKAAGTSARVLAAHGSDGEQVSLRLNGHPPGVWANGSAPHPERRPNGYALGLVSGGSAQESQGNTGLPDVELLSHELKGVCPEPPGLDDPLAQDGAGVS

For `CC(C)(C)n1cc2c(nc(NC(=O)Nc3cccc(Cl)c3)n3nc(-c4ccco4)nc23)n1`, the Ki in test [1] was determined as 1.02 µM; in test [2], 0.796 µM; in test [3], 0.00278 µM; in test [7] it was 0.45 µM. Also, the Ratio in [4] turned out to be 365; in test [5], 162. In addition, the inhibition in test [6] is 70%.

Take `Nc1nc2n[nH]cc2c2nc(-c3ccco3)nn12`: the inhibitory constant (Ki) stood at 0.02 µM in [8], 0.14 µM in test [9], 0.348 µM in test [11] and 0.051 µM in test [12]. Besides, the Ratio in [4] was found to be 0.4; in test [5], 0.15. The inhibition in [10] was determined as 24%.

Take `CC(C)(C)n1cc2c(nc(N)n3nc(-c4ccco4)nc23)n1`: the Ki was determined as 1.15 µM in [13], 0.045 µM in test [14], 0.4 µM in test [15] and 0.175 µM in test [16]. Moreover, the values for the Ratio in test [4] and in test [5] were 0.15 and 0.35, respectively. The molecule also had an inhibition in test [10] of 9%.

Regarding `O=C(Nc1cccc(Cl)c1)Nc1nc2nn(CCCc3ccccc3)cc2c2nc(-c3ccco3)nn12`, the Ki in [17] was determined as 0.226 µM; in test [18], 0.06 µM. Further, the results for the Ratio in test [4] and in test [5] were 25 and 3.7, respectively. For the same molecule, the inhibition in test [10] was 39%.

Turning to `CCCCn1cc2c(nc(NC(=O)Nc3cccc(Cl)c3)n3nc(-c4ccco4)nc23)n1`, the Ki in test [19] was 0.095 µM; in [20], 0.0006 µM; in [21], 0.07 µM; in test [22] it was 0.245 µM. The same molecule displayed an IC50 in test [23] of 0.0045 µM. For the same molecule, the results for the Ratio in [4] and in test [5] were 408 and 116, respectively. The same molecule registered an inhibition in test [24] of 85%.
